Experimental data from ChEMBL document CHEMBL5705892, “MK-2206, an allosteric Akt inhibitor, enhances antitumor efficacy by standard chemotherapeutic agents or molecular targeted drugs in vitro and in vivo” (Mol Cancer Ther, 2010).
Active and inactive are the calls of the source. The calls are words filed in the database; no cut-off is given here.

Key:
NCI-H292 [1] = assay: Antitumor activity against human NCI-H292 cells xenografted in CD-1 mouse assessed as tumor growth suppression at 50 mg/kg, po administered once daily for 5 days per week for 2 weeks and measured twice a week during compound dosing by caliper method; type: functional, organism-based
How it was run: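 Female CD1-nude mice carried s.c. NCI-H292 cells in Matrigel/PBS and were randomized at 0.2 cm³, n = 5. […] MK-2206 (30% Captisol) was given 2 h later at 120 mg/kg po on days 0, 2, 4, 7, 9, 11, or at 360 mg/kg on days 0 and 7. Control received vehicle. Caliper volume twice weekly.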

Mus musculus [2] = assay: In vivo inhibition of EGFR in human NCI-H292 cells xenografted mouse assessed as reduction in ERK phosphorylation at T202/Y204 residues at 50 mg/kg, po administered as single dose measured after 14 hrs by Western blot analysis; type: functional, organism-based
NCI-H292 [3] = assay: Antiproliferative activity against human NCI-H292 cells assessed as reduction in cell proliferation measured after 72 hrs by celltiter-glo assay; type: functional, cell-based; conditions: NCI-H292, 72 h
How it was run: (§1)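 Cells in RPMI 1640 with 10% heat-inactivated FBS at 37°C and 5% CO₂ were seeded at 2 to 3 × 10³ per well. […] Growth was read as cellular ATP by CellTiter-Glo.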

Mus musculus [4] = assay: In vivo inhibition of EGFR in human NCI-H292 cells xenografted mouse assessed as reduction in AKT phosphorylation at S473 residue at 50 mg/kg, po administered as single dose measured after 14 hrs by Western blot analysis; type: functional, organism-based
NCI-H1299 = assay: Antiproliferative activity against human NCI-H1299 cells assessed as reduction in cell proliferation measured after 72 hrs by celltiter-glo assay; type: functional, cell-based; conditions: NCI-H1299, 72 h; how it was run: as §1
Calu-6 = assay: Antiproliferative activity against human Calu-6 cells assessed as reduction in cell proliferation measured after 72 hrs by celltiter-glo assay; type: functional, cell-based; conditions: Calu-6, 72 h; how it was run: as §1
[5] = Toxicity in human NCI-H292 cells xenografted CD-1 mouse assessed as death at 50 mg/kg, po administered once daily for 5 days per week for 2 weeks and measured during compound dosing; type: organism-based; conditions: in vivo, 336 h
How it was run: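 NCI-H292 cells in 50% Matrigel/PBS injected s.c. into flank of female CD1-nude mice; dosing began after 2 wk at mean tumour 0.2 cm³, n = 5/group. […] Body weight and signs monitored; treatment ended day 16.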

NCI-H292 [6] = assay: Induction of apoptosis in human NCI-H292 cells assessed as increase in caspase-3/7 activity up to 20 umol/L measured after 48 hrs by caspase-glo 3/7 assay; type: functional, cell-based; conditions: dose <= 20.0 µmol/L
How it was run: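 Caspase-3/7 activity was measured by Caspase-Glo 3/7 and expressed as fold over DMSO vehicle control. The experiment was done twice.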

NCI-H23 = assay: Antiproliferative activity against human NCI-H23 cells assessed as reduction in cell proliferation measured after 72 hrs by celltiter-glo assay; type: functional, cell-based; conditions: NCI-H23, 72 h; how it was run: as §1
HCC827 = assay: Antiproliferative activity against human HCC827 cells assessed as reduction in cell proliferation measured after 72 hrs by celltiter-glo assay; type: functional, cell-based; conditions: HCC827, 72 h; how it was run: as §1
NCI-H358 = assay: Antiproliferative activity against human NCI-H358 cells assessed as reduction in cell proliferation measured after 72 hrs by celltiter-glo assay; type: functional, cell-based; conditions: NCI-H358, 72 h; how it was run: as §1
A-431 = assay: Antiproliferative activity against human A-431 cells assessed as reduction in cell proliferation measured after 72 hrs by celltiter-glo assay; type: functional, cell-based; conditions: A-431, 72 h; how it was run: as §1
[7] = target: RAC-alpha serine/threonine-protein kinase (Homo sapiens) (UniProt P31749); assay: Induction of AKT phosphorylation at S473 residue in human NCI-H1703 cells at 0.7 nmol/L measured after 8 hrs by MSD assay; type: cell-based; conditions: filed as activator
How it was run: (§2)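 Lung cancer cells were seeded at 5 × 10⁴ per well, and carboplatin or gemcitabine was added 24 h after plating. Phospho-Akt induction was then measured.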

[8] = target: RAC-alpha serine/threonine-protein kinase (Homo sapiens) (UniProt P31749); assay: Induction of AKT phosphorylation at S473 residue in human NCI-H1993 cells at 28 nmol/L measured after 8 hrs by MSD assay; type: cell-based; conditions: filed as activator; how it was run: as §2
[9] = target: RAC-alpha serine/threonine-protein kinase (Homo sapiens) (UniProt P31749); assay: Induction of AKT phosphorylation at S473 residue in human UMC-11 cells at 10 umol/L measured after 4 to 24 hrs by MSD assay; type: cell-based; conditions: dose 10.0 µmol/L, time 4-24 hrs
[10] = Toxicity in human NCI-H460 cells xenografted CD1 nude mouse assessed as body weight loss at 100 mg/kg, iv administered once a week for 2 weeks measured on day 14 to 16; type: organism-based; conditions: in vivo, 336 h, time 14-16 day
How it was run: (§3)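 Mice with s.c. NCI-H460 xenografts (50% Matrigel/50% PBS, left flank), randomized at mean 0.2 cm³, n=5/group, treatment started 8 d after implant. Gemcitabine 100 mg/kg i.v. in saline on days 0 and 7; vehicle-only controls. Body weight and physical signs monitored throughout.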

[11] = target: RAC-alpha serine/threonine-protein kinase (Homo sapiens) (UniProt P31749); assay: Induction of AKT phosphorylation at S473 residue in human NCI-H460 cells at 5 nmol/L measured after 8 hrs by MSD assay; type: cell-based; conditions: filed as activator; how it was run: as §2
[12] = Toxicity in human NCI-H460 cells xenografted CD1 nude mouse assessed as body weight loss at 100 mg/kg, iv administered once a week for 2 weeks measured during compound dosing relative to control; type: organism-based; conditions: in vivo, 336 h; how it was run: as §3
[13] = target: RAC-alpha serine/threonine-protein kinase (Homo sapiens) (UniProt P31749); assay: Induction of AKT phosphorylation at S473 residue in human NCI-H661 cells at 10 nmol/L measured after 8 hrs by MSD assay; type: cell-based; conditions: filed as activator; how it was run: as §2
[14] = target: RAC-alpha serine/threonine-protein kinase (Homo sapiens) (UniProt P31749); assay: Induction of AKT phosphorylation at S473 residue in human NCI-H441cells at 5 nmol/L measured after 4 to 24 hrs by MSD assay; type: cell-based; conditions: NCI-H441, time 4-24 hrs; how it was run: as §2
[15] = Toxicity in human PC-3 cells xenografted CD1 nude mouse assessed as body weight loss at 5 mg/kg, iv measured on day 15 relative to control; type: organism-based; conditions: in vivo, 360 h, time 15 day
How it was run: (§4)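 Male CD1-nude mice with s.c. PC-3 tumours (50% Matrigel/50% PBS, left flank), randomized at mean 0.2 cm³, n=5/group, treated from 25 d post-implant. Body weight monitored versus vehicle-only controls.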

PC-3 = assay: Antitumor activity against human PC-3 cells xenografted in CD1 nude mouse assessed as reduction in tumor volume at 5 mg/kg, iv by caliper method; type: functional, organism-based
How it was run: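 Male CD1-nude mice received s.c. PC-3 cells and were treated from day 25 after implant, at 0.2 cm³, n = 5. Docetaxel (0.73% ethanol in saline) was given at 5 mg/kg i.v. on day 0. MK-2206 (30% Captisol) was given at 120 mg/kg po on days 1, 3, 5, 8, 10, 12. Caliper volume twice weekly.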

[16] = Toxicity in human PC-3 cells xenografted CD1 nude mouse assessed as body weight loss at 5 mg/kg, iv relative to control; type: organism-based; conditions: in vivo; how it was run: as §4
SK-OV-3 [17] = assay: Antiproliferative activity against human SK-OV-3 cells assessed as reduction in cell proliferation measured after 72 hrs by celltiter-glo assay; type: functional, cell-based; conditions: SK-OV-3, 72 h; how it was run: as §1
HCC70 [18] = assay: Antiproliferative activity against human HCC70 cells assessed as reduction in cell proliferation measured after 72 hrs by celltiter-glo assay; type: functional, cell-based; conditions: HCC70, 72 h; how it was run: as §1
HCC1954 = assay: Antiproliferative activity against human HCC1954 cells assessed as reduction in cell proliferation measured after 72 hrs by celltiter-glo assay; type: functional, cell-based; conditions: HCC1954, 72 h; how it was run: as §1
[19] = target: RAC-alpha serine/threonine-protein kinase (Homo sapiens) (UniProt P31749); assay: Inhibition of AKT phosphorylation at S473 residue in human HCC70 cells at 10 umol/L measured up to 24 hrs by Western blot analysis; type: cell-based; conditions: dose 10.0 µmol/L
How it was run: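 HCC70 cells at ~70% confluence were exposed to 10 µmol/L lapatinib, 1 µmol/L MK-2206, or both, for 0, 3, 6, 12 or 24 h. Lysates were prepared in Triton X-100/Tris buffer (pH 7.5) with protease and phosphatase inhibitors. Immunoblots after SDS-PAGE and nitrocellulose transfer were probed for pAkt and pS6.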

SK-BR-3 = assay: Antiproliferative activity against human SK-BR-3 cells assessed as reduction in cell proliferation measured after 72 hrs by celltiter-glo assay; type: functional, cell-based; conditions: SK-BR-3, 72 h; how it was run: as §1
NCI-N87 = assay: Antiproliferative activity against human NCI-N87 cells assessed as reduction in cell proliferation measured after 72 hrs by celltiter-glo assay; type: functional, cell-based; conditions: NCI-N87, 72 h; how it was run: as §1
SK-OV-3 [20] = assay: Antitumor activity against human SK-OV-3 cells xenografted in CB17/icr SCID mouse assessed as tumor growth inhibition at 100 mg/kg, po administered 5 days per week for 2 weeks and measured twice a week during compound dosing by caliper method; type: functional, organism-based
How it was run: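 SK-OV-3 cells were implanted s.c. into female C.B-17/ICR-scid mice, which were randomized at 0.13 cm³, n = 5. Lapatinib (water) was given at 100 mg/kg po on days 0–4 and 7–11. MK-2206 (30% Captisol) was given at 60 or 120 mg/kg po on days 0, 2, 4, 7, 9, 11. Tumor volume by calipers twice weekly.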

MDA-MB-468 = assay: Antiproliferative activity against human MDA-MB-468 cells assessed as reduction in cell proliferation measured after 72 hrs by celltiter-glo assay; type: functional, cell-based; conditions: MDA-MB-468, 72 h; how it was run: as §1
HCC70 [21] = assay: Induction of apoptosis in human HCC70 cells assessed as increase in caspase-3/7 activity at 10 umol/L measured after 48 hrs by caspase-glo 3/7 assay relative to control; type: functional; conditions: dose 10 µmol/L
How it was run: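 HCC70 breast cells were treated for 48 h with MK-2206 (0, 0.03, 0.3, 3 µmol/L), with or without lapatinib (0, 1, 3, 5, 10 µmol/L). Caspase-3/7 activity was read by Caspase-Glo 3/7 luminescence and expressed as fold induction over DMSO-treated control. The experiment was run twice.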

Sequence of RAC-alpha serine/threonine-protein kinase (Homo sapiens) (P31749 whole entry): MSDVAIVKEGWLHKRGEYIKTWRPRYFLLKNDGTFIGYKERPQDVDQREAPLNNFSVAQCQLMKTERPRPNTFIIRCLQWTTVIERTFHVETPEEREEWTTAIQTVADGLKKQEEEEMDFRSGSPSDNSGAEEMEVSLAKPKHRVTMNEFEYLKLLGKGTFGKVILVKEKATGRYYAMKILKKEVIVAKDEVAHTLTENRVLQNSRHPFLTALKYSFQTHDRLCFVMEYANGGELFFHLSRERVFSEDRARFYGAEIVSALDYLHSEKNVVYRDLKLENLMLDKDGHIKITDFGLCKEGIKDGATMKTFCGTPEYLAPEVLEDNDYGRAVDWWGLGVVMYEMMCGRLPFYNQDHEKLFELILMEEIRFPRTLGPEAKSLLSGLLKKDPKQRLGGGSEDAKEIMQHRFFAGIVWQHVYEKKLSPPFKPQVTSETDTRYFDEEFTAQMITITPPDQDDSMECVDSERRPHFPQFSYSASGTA

C#Cc1cccc(Nc2ncnc3cc(OCCOC)c(OCCOC)cc23)c1 [ERLOTINIB]
Activity (NCI-H292 [1]): Active
inhibition (Mus musculus [2]): Active
IC50 (NCI-H292 [3]): 0.5 µM
inhibition (Mus musculus [4]): inactive
IC50 (NCI-H1299): 21.1 µM
IC50 (Calu-6): 35.6 µM
Activity [5]: Non-Toxic
Activity (NCI-H292 [6]): inactive
IC50 (NCI-H23): 10.6 µM
IC50 (HCC827): 0.02 µM
IC50 (NCI-H358): 4.4 µM
IC50 (A-431): 1.9 µM

Nc1ccn([C@@H]2O[C@H](CO)[C@@H](O)C2(F)F)c(=O)n1 [GEMCITABINE]
Activity [7]: Active
Activity [8]: Active
Activity [9]: inactive
Activity [10]: Non-Toxic
Activity [11]: Active
Activity [12]: 7%
Activity [13]: Active
Activity [14]: inactive

CC(=O)O[C@@]12CO[C@@H]1C[C@H](O)[C@@]1(C)C(=O)[C@H](O)C3=C(C)[C@@H](OC(=O)[C@H](O)[C@@H](NC(=O)OC(C)(C)C)c4ccccc4)C[C@@](O)([C@@H](OC(=O)c4ccccc4)[C@H]21)C3(C)C [DOCETAXEL ANHYDROUS]
Activity [15]: Non-Toxic
Activity (PC-3): Active
Activity [16]: 4%

CS(=O)(=O)CCNCc1ccc(-c2ccc3ncnc(Nc4ccc(OCc5cccc(F)c5)c(Cl)c4)c3c2)o1 [LAPATINIB]
IC50 (SK-OV-3 [17]): > 10 µM
IC50 (HCC70 [18]): 3.2 µM
IC50 (HCC1954): 5.5 µM
inhibition [19]: inactive
IC50 (SK-BR-3): 0.03 µM
IC50 (NCI-N87): 0.04 µM
TGI (SK-OV-3 [20]): Active
IC50 (MDA-MB-468): 4.5 µM
fold change (FC) (HCC70 [21]): ~2
